Reference: ChEMBL document CHEMBL4699476, “Structure-based drug optimization and biological evaluation of tetrahydroquinolin derivatives as selective and potent CBP bromodomain inhibitors” (Bioorg Med Chem Lett, 2020)

Columns and labels:
[1] = tested on: MV4-11; assay: Antiproliferative activity against human MV4-11 cells at 6.25 uM incubated for 6 days relative to control; assay type: functional; conditions: MV4-11, 144 h, time 6 day
Summary of the method: (§1)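 MV4-11 AML cells exposed to test agent at 6.25 or 1.56 µM for 6 days; viability read as percent growth inhibition versus control; inhibition rates are means of at least two determinations.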

[2] = tested on: MV4-11; assay: Antiproliferative activity against human MV4-11 cells at 1.56 uM incubated for 6 days relative to control; assay type: functional; conditions: MV4-11, 144 h, time 6 day; summary of the method: as §1
[3] = target: T1, CREB-binding protein (Homo sapiens, UniProt Q92793); assay: Inhibition of CBP BRD (unknown origin) by TR-FRET assay
Target sequence in this assay (Q92793 whole entry): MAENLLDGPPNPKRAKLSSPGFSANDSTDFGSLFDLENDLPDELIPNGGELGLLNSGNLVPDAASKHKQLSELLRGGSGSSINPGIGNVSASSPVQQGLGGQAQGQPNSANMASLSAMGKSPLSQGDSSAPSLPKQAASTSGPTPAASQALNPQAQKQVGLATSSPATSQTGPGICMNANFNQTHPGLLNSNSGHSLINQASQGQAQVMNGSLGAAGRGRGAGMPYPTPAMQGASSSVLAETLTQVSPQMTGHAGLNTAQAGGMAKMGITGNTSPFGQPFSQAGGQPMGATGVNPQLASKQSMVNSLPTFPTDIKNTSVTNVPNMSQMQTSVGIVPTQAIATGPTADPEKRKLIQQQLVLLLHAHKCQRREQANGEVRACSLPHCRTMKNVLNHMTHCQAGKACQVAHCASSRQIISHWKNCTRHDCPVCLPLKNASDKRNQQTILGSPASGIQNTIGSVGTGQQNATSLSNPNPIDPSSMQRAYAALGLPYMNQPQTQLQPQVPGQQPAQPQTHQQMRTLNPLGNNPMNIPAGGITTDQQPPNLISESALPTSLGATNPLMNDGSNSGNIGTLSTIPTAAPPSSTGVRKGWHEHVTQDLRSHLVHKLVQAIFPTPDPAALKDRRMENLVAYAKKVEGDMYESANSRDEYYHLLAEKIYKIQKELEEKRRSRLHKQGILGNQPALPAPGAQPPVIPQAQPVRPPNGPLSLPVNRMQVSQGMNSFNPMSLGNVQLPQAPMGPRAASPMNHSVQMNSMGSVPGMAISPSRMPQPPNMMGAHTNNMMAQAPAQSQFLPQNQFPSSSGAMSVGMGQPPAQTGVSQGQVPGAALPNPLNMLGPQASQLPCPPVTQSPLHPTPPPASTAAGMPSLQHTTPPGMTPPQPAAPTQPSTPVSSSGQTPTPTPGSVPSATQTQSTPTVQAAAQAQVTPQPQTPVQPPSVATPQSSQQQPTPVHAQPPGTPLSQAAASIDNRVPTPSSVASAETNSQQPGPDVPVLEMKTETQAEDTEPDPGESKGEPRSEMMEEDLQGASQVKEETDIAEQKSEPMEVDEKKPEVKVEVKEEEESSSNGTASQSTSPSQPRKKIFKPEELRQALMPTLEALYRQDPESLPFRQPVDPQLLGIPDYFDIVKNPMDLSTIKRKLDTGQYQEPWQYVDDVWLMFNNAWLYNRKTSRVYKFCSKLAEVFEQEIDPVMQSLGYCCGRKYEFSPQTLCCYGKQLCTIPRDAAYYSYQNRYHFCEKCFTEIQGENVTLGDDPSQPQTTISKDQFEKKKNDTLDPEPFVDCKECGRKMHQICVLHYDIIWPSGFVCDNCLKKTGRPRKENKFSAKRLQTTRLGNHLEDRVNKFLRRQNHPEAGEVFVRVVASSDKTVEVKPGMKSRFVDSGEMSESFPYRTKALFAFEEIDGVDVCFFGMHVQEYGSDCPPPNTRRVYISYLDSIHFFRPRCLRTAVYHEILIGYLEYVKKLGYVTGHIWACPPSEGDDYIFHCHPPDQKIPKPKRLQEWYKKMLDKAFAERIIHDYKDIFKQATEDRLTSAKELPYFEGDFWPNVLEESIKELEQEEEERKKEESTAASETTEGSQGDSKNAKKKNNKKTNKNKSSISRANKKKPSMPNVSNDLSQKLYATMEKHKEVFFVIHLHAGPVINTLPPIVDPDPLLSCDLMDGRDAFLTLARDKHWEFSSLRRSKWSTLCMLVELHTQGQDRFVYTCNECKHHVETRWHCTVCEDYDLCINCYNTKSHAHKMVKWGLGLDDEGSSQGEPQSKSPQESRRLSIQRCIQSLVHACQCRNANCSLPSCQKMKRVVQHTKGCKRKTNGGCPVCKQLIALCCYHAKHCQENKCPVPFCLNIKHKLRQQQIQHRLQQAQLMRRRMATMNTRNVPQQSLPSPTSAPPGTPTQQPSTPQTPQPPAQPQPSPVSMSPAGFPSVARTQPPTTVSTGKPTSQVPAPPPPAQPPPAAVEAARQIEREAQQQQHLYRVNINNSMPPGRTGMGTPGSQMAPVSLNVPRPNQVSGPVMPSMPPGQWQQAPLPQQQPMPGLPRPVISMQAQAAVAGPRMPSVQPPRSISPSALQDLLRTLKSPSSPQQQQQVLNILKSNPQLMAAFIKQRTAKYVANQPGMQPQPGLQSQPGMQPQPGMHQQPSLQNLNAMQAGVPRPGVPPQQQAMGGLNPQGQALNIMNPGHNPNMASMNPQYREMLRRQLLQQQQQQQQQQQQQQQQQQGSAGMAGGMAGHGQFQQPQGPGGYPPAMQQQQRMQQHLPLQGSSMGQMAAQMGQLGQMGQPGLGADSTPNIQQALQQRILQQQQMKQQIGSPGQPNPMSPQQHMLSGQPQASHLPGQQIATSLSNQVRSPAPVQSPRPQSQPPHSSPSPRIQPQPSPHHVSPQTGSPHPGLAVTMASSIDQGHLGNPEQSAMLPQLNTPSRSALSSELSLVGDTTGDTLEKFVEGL

[4] = target: T2, Bromodomain-containing protein 4 (Homo sapiens, UniProt O60885); assay: Inhibition of BRD4 BD1 (unknown origin) by ALPHAScreen assay
[5] = target: T2, Bromodomain-containing protein 4; assay: Inhibition of BRD4 BD2 (unknown origin) by ALPHAScreen assay
[6] = target: T1, CREB-binding protein; assay: Inhibition of GST-tagged CBP BRD (unknown origin) incubated for 30 mins by HTRF assay
Target sequence in this assay (Q92793 whole entry): as above

[7] = tested on: MV4-11; assay: Antiproliferative activity against human MV4-11 cells incubated for 6 days relative to control; assay type: functional, cell-based; conditions: MV4-11, 144 h
Summary of the method: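 MV4-11 cells treated for 6 days; IC50 derived for agents giving over 50% growth inhibition at 1.56 µM; values reported with ± error.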

[8] = target: T1, CREB-binding protein; assay: Inhibition of CBP in human MV4-11 cells assessed as decrease in c-myc protein expression incubated for 12 hrs by Western blot analysis; assay type: cell-based; conditions: dose microM 0.25-2, time 12.0 hrs
Summary of the method: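 MV4-11 cells treated at 0, 0.25, 0.5, 1 and 2 µM for 12 h; c-Myc protein level assessed by Western blot.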
Target sequence in this assay (Q92793 2-2442 limits assumed): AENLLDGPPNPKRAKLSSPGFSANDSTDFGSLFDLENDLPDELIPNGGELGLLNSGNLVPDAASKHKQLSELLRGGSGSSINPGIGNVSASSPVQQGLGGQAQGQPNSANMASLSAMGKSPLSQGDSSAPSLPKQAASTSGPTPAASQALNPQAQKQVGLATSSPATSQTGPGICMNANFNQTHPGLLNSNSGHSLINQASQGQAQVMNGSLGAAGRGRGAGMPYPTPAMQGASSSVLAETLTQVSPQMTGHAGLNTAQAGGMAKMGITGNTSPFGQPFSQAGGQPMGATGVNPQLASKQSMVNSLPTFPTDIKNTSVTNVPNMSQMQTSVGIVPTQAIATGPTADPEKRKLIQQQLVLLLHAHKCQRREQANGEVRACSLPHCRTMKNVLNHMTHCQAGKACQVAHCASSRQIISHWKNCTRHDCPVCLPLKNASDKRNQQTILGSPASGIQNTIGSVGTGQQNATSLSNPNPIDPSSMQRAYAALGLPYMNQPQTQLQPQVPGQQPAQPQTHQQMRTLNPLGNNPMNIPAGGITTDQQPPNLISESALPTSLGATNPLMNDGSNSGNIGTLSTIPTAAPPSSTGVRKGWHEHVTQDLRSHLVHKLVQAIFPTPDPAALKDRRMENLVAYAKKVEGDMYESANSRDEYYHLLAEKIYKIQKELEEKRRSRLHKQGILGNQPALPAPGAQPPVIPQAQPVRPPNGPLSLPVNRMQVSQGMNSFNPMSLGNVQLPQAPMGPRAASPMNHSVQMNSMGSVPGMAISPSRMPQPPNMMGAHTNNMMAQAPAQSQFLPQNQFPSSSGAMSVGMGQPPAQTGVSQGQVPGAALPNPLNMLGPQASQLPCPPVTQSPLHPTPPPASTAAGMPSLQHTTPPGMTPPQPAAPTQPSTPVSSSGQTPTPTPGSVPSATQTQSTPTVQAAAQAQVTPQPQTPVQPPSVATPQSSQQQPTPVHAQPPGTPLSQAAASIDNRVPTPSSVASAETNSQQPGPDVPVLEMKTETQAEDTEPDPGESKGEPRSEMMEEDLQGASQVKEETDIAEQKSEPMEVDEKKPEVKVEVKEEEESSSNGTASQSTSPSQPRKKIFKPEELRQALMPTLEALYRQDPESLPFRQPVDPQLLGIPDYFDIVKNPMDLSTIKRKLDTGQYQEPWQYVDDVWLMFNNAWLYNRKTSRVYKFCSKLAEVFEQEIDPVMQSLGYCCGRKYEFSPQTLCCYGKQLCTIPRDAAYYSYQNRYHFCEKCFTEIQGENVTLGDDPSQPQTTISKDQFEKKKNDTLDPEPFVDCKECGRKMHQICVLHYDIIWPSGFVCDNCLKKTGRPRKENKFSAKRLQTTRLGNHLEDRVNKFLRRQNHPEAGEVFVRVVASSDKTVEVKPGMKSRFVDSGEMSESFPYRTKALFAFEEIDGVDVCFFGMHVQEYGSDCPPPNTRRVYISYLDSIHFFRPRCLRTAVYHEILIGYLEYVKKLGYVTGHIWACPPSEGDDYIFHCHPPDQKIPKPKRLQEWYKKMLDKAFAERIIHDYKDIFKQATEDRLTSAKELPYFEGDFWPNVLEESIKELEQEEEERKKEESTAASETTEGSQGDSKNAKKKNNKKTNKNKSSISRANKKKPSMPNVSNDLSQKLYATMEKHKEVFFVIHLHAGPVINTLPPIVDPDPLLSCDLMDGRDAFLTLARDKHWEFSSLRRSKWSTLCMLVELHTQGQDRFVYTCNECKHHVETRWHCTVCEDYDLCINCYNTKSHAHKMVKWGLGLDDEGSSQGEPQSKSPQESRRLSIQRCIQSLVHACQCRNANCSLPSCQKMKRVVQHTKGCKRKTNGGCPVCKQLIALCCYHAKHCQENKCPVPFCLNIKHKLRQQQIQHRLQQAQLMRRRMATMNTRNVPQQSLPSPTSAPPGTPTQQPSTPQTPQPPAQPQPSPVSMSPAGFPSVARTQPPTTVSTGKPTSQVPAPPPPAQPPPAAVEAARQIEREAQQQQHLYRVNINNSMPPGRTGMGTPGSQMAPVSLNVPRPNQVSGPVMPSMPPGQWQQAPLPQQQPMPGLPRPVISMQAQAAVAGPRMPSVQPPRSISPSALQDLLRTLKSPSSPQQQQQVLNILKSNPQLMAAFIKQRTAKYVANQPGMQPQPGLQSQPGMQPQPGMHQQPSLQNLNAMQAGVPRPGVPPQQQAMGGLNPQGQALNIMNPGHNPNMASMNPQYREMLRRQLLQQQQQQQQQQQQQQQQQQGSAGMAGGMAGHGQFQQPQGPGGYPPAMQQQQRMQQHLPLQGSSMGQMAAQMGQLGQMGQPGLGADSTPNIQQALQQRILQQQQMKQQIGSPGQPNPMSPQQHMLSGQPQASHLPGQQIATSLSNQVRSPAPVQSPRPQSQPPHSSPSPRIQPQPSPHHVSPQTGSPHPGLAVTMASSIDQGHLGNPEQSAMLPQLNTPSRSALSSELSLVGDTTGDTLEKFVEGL

[9] = target: T1, CREB-binding protein; assay: Binding affinity to CBP BRD (unknown origin) by microscale thermophoresis assay
Target sequence in this assay (Q92793 whole entry): as the sequence (Q92793 whole entry) above

[10] = organism: Homo sapiens; assay: Selectivity index, ratio of IC50 for BR4 BD1 (unknown origin) to IC50 for CBP BRD (unknown origin)
[11] = organism: Homo sapiens; assay: Selectivity index, ratio of IC50 for BR4 BD2 (unknown origin) to IC50 for CBP BRD (unknown origin)

| Compound | IC50 [3] [µM] | inhibition at 6.25 µM [1] [%] | inhibition at 1.56 µM [2] [%] | further results |
| --- | --- | --- | --- | --- |
| CNC(=O)N1CCCc2ccc(NC(=O)c3ccc(-c4ccccn4)cc3)cc21 | 0.102 | 79.2 | 31.9 | – |
| CNC(=O)N1CCCc2ccc(NC(=O)c3cccc(-c4ccn(C(C)=O)n4)c3)cc21 | 0.0946 | 87.6 | 27.6 | – |
| C[C@@H]1CC(=O)Nc2cccc(-c3ccc4c(c3)c(-c3cnn(C)c3)nn4C)c2N1 | – | – | – | IC50 [4]: 12 µM; IC50 [5]: 18.8 µM |
| CNC(=O)N1CCCc2ccc(NC(=O)c3cccc(-c4ccccc4)c3)cc21 | – | 60.4 | 10.7 | IC50 [6]: 8.41 µM |
| CNC(=O)N1CCCc2ccc(NC(=O)c3ccccc3-c3ccccc3)cc21 | – | 1.39 | 2.83 | IC50 [6]: 0.213 µM |
| CNC(=O)N1CCCc2ccc(NC(=O)c3cccc(-c4cnn(C(C)=O)c4)c3)cc21 | 0.0765 | 82 | 33.5 | – |
| CNC(=O)N1CCCc2ccc(NC(=O)c3ccc(-c4ccn(C(C)=O)n4)cc3)cc21 | 0.0523 | 91.3 | 35.8 | – |
| CNC(=O)N1CCCc2ccc(NC(=O)c3cccc(-c4cn[nH]c4)c3)cc21 | 0.0913 | 77.7 | 27.9 | – |
| CNC(=O)N1CCCc2ccc(NC(=O)c3cccc(-c4ccn(S(C)(=O)=O)n4)c3)cc21 | 0.103 | 37 | 4.03 | – |
| CNC(=O)N1CCCc2ccc(NC(=O)c3ccc(-c4cnn(S(C)(=O)=O)c4)cc3)cc21 | 0.0931 | 40.2 | 4.5 | – |
| CNC(=O)N1CCCc2ccc(NC(=O)c3ccc(-c4ccccc4)cc3)cc21 | 0.195 | 74.3 | 19.6 | – |
| CNC(=O)N1CCCc2ccc(NC(=O)c3ccc(-c4ccn(S(C)(=O)=O)n4)cc3)cc21 | 0.0744 | 57.2 | 8.81 | – |
| COC(=O)N1CCCc2ccc(NC(=O)C3CC=CCC3C(=O)O)cc21 (centres undefined) | – | – | – | IC50 [6]: 2.3 µM |
| CNC(=O)N1CCCc2ccc(NC(=O)c3ccc(-c4cc[nH]n4)cc3)cc21 | 0.0195 | 99.1 | 92.5 | inhibition [8]: Dose-dependent effect; IC50 [7]: 0.55 µM; Kd [9]: 0.0254 µM; IC50 [4]: 8.4 µM; Ratio IC50 [10]: > 400; IC50 [5]: 19 µM; Ratio IC50 [11]: > 400 |
| CNC(=O)N1CCCc2ccc(NC(=O)c3ccc(-c4cccnc4)cc3)cc21 | 0.0537 | 92.1 | 62.5 | IC50 [7]: 1.16 µM |
| CNC(=O)N1CCCc2ccc(NC(=O)c3cccc(-c4cnn(S(C)(=O)=O)c4)c3)cc21 | 0.286 | 18 | 1.6 | – |
| CNC(=O)N1CCCc2ccc(NC(=O)c3cccc(-c4ccncc4)c3)cc21 | 0.0633 | – | – | IC50 [6]: 0.0633 µM |
| CNC(=O)N1CCCc2ccc(NC(=O)c3ccc(-c4ccncc4)cc3)cc21 | 0.0892 | 88.7 | 37.6 | – |

Second part, led by results:

| IC50 [3] [µM] | Compound | inhibition at 6.25 µM [1] [%] | inhibition at 1.56 µM [2] [%] | further results |
| --- | --- | --- | --- | --- |
| 0.0457 | CNC(=O)N1CCCc2ccc(NC(=O)c3cccc(-c4ccn(C)n4)c3)cc21 | 99.5 | 70.5 | IC50 [7]: 0.98 µM |
| 0.0477 | CNC(=O)N1CCCc2ccc(NC(=O)c3ccc(-c4cn[nH]c4)cc3)cc21 | 98.3 | 73.5 | IC50 [7]: 0.87 µM |
| 0.0554 | CNC(=O)N1CCCc2ccc(NC(=O)c3cccc(-c4cnn(C)c4)c3)cc21 | 93.5 | 71.2 | IC50 [7]: 1.04 µM |
| 0.0402 | CNC(=O)N1CCCc2ccc(NC(=O)c3ccc(-c4ccn(C)n4)cc3)cc21 | 97 | 72.2 | IC50 [7]: 0.83 µM |
| 0.0852 | CNC(=O)N1CCCc2ccc(NC(=O)c3ccc(-c4cnn(C(C)=O)c4)cc3)cc21 | 83.8 | 23.9 | – |
| 0.0929 | CNC(=O)N1CCCc2ccc(NC(=O)c3cccc(-c4cc[nH]n4)c3)cc21 | 89.7 | 27.3 | – |
| 0.0374 | CNC(=O)N1CCCc2ccc(NC(=O)c3ccc(-c4cnn(C)c4)cc3)cc21 | 94.4 | 77.3 | IC50 [7]: 0.73 µM |
